Bioassay records as filed in PubChem BioAssay.
A selection: hits, their analogues and other compounds. The true share with any hit is near 1.9%.
SUMO1-SIM PPI: alters human SUMO1 binding to SIM partners | actives 0.33% (n = 360,000) | SUMO1 binding to a labelled peptide, TR-FRET, 1 h | AID 602429 | inhibition, % at 20 µM; in the data active = inhibition above about 37%
Target sequence (P63165 whole entry, looked up): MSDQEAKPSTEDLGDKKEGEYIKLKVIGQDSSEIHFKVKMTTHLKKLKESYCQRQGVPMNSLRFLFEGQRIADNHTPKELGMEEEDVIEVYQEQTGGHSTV
LMPTP block: blocks human LMPTP phosphatase; P24666; recombinant LMPTP-A, OMFP fluorogenic substrate, fluorescence intensity; inhibition, % at 20 µM; actives 0.22% (n = 360,000); AID 651560;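 active = compounds that cut the enzyme signal by at least half of the control window in the single-dose screen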;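 also: plate controls were DMSO wells with enzyme plus substrate for no effect and substrate without enzyme for full effect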
Target sequence (P24666 whole entry, looked up): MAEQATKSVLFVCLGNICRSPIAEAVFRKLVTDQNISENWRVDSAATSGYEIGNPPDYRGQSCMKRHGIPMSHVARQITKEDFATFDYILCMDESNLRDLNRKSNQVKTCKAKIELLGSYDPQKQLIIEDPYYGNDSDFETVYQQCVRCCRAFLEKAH
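Assay system: LMPTP-A, protein tyrosine phosphatase of low molecular weight / Medium: pH 6.0 Bis-Tris buffer with DTT and Triton X-100 / Schedule: 50 min enzyme reaction at room temperature, protected from light / Measured by: endpoint fluorescence intensity from OMFP dephosphorylation / Read-out basis: % inhibition relative to no-enzyme and uninhibited control wells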
DNMT1 inh: inhibitors of human DNMT1 | AID 588458 | inhibition (reported as % activation of signal), % at 10 µM | actives 0.83% (n = 360,000) | DNMT1 molecular beacon, Hinp1I cleavage, fluorescence; in the data active = inhibition above about 50%
STEP block: STEP (human) phosphatase inhibition; inhibition, % at 20 µM; recombinant STEP, OMFP fluorogenic substrate, fluorescence; P54829; actives 0.25% (n = 360,000);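 active = inhibition at 20 µM, scaled per plate between control wells, above about 37%, limit read from the data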;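 also: 0% = DMSO with enzyme and substrate and 100% = substrate only without enzyme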
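Material: STEP (striatal-enriched tyrosine phosphatase) enzyme, cell-free | Medium: 50 mM Bis-Tris pH 6.0 with 2.5 mM DTT and 0.005% Tween 20 | Read-out: Percent inhibition scaled to no-enzyme and uninhibited-enzyme controls, plate-pattern corrected | Signal: Fluorescence read at 480 nm ex / 540 nm em | Times: 20 min reaction, room temperature, in the dark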
CSN inh: CSN deneddylation inhibition | Q92905 | Purified CSN, SCF-Nedd8-OG deneddylation, fluorescence polarization | inhibition, % at 12.5 µM | actives 0.38% (n = 360,000);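 active = pattern-corrected inhibition above about 35%, with an unprinted fluorescence ratio check between 0.5 and 1.5, limit read from the data, passing the limit was not always enough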;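 also: 0% = enzyme with substrate and 100% = substrate without enzyme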
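test system = HEK293T-derived human Csn5 enzyme | amount = 0.24 nM Csn5 enzyme, final concentration | medium = Tris/NaCl/DTT buffer, pH 7.5 | schedule = 90 min reaction at room temperature | signal = FP | evaluation = inhibition of Csn5 cleavage, % | compound dosing = single dose of 12.5 µM compound with 0.25% DMSO | probe or stimulus = 10 nM SCFSkp2-Nedd8OG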
Scp-1 inhibitor: Scp-1 (human) phosphatase inhibition; actives 0.88% (n = 340,000); inhibition, % at 20 µM; Recombinant Scp1, phosphopeptide, malachite green phosphate absorbance; Q9GZU7; AID 493091;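 active = inhibition above about 50% at 20 µM, limit read from the data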;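 also: plate controls were DMSO wells with enzyme for no effect and wells lacking enzyme for full effect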
Target sequence (Q9GZU7 76-261 limits assumed): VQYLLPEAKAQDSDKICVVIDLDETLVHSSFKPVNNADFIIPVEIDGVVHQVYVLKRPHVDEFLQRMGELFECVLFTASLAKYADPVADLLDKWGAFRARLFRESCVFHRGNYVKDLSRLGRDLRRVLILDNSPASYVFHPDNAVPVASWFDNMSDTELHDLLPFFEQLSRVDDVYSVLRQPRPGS
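assay system = SCP-1 phosphatase catalytic domain, residues 76-261 | buffer or medium = 50 mM Tris acetate pH 5.5, 0.005% Tween-20, 10 mM MgCl2 | incubation = enzyme reaction 45 min at room temperature, colour 5 min, stabilisation 30 min | signal = Phosphate-binding colour reagent, absorbance read at 630 nm | measure = % inhibition at 20 µM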
Scp-1 conf: Scp-1 (human) inhibition, single-dose confirmed; AID 540281; shares compounds with Scp-1 inhibitor; inhibition, % at 20 µM; actives 61% (n = 2,500); recombinant SCP-1 catalytic domain, phosphate release, malachite green absorbance;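 also: plate controls were DMSO with enzyme for no effect and buffer wells lacking enzyme for full effect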
Scp-1 MG ctr: colorimetric interference in Scp-1 counter-screen; Colorimetric interference counterscreen, malachite green absorbance 630 nm; shares compounds with Scp-1 inhibitor; 2,500 tested, under 10 active; apparent inhibition (interference), % at 20 µM; AID 540313;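 also: compounds added after enzyme reaction finished so only phosphate colour detection is probed; plate controls were DMSO wells with completed Scp-1 reaction for no effect and substrate wells lacking enzyme for full effect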
Scp1 DSF: Scp-1 (human) binding by thermal shift; shares compounds with Scp-1 inhibitor; actives 25% (n = 1,500); thermal shift relative to vanadate control, % at 40 µM; Recombinant SCP1, Sypro Orange thermal shift Tm; AID 540329;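 active = substances whose mean melting-temperature shift, as a percentage of the reference inhibitor's shift, reaches about 5.3%, limit read from the data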;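 also: 0% = Tm of DMSO wells and 100% = Tm with sodium orthovanadate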
Numbers without * were called inactive; nt = no result shown.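 The calls were made as follows, unless noted: active = inhibition of at least 30% at 20 µM; inactive = the rest.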

SMILES	SUMO1-SIM PPI	LMPTP block	DNMT1 inh	STEP block	CSN inh	Scp-1 inhibitor	Scp-1 conf	Scp-1 MG ctr	Scp1 DSF
Cc1cc(C)c(NC(=O)COc2nc3ccccc3nc2C)c(C)c1	-1	-2	0	0	5	58*	-18	-13	nt
CC1=C(C(=O)N(C(C)C)C(C)C)CC(CC(=O)NC2CC2)C(=O)N1CCCN1CCCC1=O (stereo not drawn)	3	0	1	-2	-6	nt	nt	nt	nt
NS(=O)(=O)c1ccc(N2CCN(CCOc3ccc(Cl)cc3)CC2)nc1	4	1	0	-3	1	-2	nt	nt	nt
CCN(c1ccccc1)S(=O)(=O)c1ccc2[nH]cc(C(=O)N3CCOCC3)c(=O)c2c1	-2	0	14	13	-3	52*	40*	-4	-5
CN1C(=O)/C(=C2\SC(=S)N(CCCCCC(=O)O)C2=O)c2ccccc21	-1	85*	3	98*	5	104*	68*	-18	3
COc1ccc(N2CCN(C(=O)COC(=O)c3cccc(OC)c3O)CC2)cc1	1	-2	6	1	3	-4	nt	nt	nt
CCCc1cc(=O)oc2cc(C)cc(OCc3nn[nH]n3)c12	5	-2	0	-17	2	0	nt	nt	nt
C[C@H](CO)N1C[C@H](C)[C@@H](CN(C)C(=O)Nc2ccc3c(c2)OCO3)Oc2c(NC(=O)c3ccncc3)cccc2C1=O	0	-2	22	3	-5	56*	5	-15	nt
C/C(N)=C(/C#N)C(=O)CN1C(=O)NC(Cc2c[nH]c3ccccc23)C1=O (stereo not drawn)	11	7	17	12	4	65*	60*	-11	2
Cc1ccc(Cl)cc1N1CCN(c2cccc[n+]2C)CC1	1	0	9	-2	-3	99*	-4	-8	nt
O=C(NC1CCCCC1)c1ccc(CS(=O)(=O)c2ccc(Cl)cc2)o1	-2	1	0	0	-1	-2	nt	nt	nt
Cc1ccc(N2CCN(C(C(=O)Nc3c(C)cccc3C)c3cc4ccccc4o3)CC2)cc1 (stereo not drawn)	5	4	nt	nt	0	nt	nt	nt	nt
C[N+](C)(C)c1ccc(/C=N/Nc2nc(Cl)c(C#N)c(Cl)c2Cl)cc1	-15	4	4	3	10	53*	19	-1	nt
CON=C(C(=O)NC1C(=O)N2C(C(=O)O)=C(CSc3nc(=O)c(=O)[nH]n3C)CSC12)c1csc(N)n1 (stereo not drawn)	33	1	47	11	7	65*	52*	-11	3
OCCC1CN(Cc2cccn2-c2ccccn2)CCN1Cc1ccccc1 (stereo not drawn)	3	-2	-2	-1	4	-6	nt	nt	nt
CN(C)S(=O)(=O)c1ccc(N2CCCC2)c(C(=O)N2CCN(S(=O)(=O)c3ccccc3F)CC2)c1	3	0	-2	2	1	-7	nt	nt	nt
CN1Cc2sc(NC(=S)NC(=O)c3ccccc3)c(C#N)c2CC1(C)C	nt	nt	nt	nt	nt	3	nt	nt	nt
N#CCC(=O)N/N=C/c1ccc(Sc2nc3ccccc3s2)o1	-15	1	8	0	2	99*	81*	-11	8.1*
COc1ccccc1NC(=O)c1cc2c(CO)cnc(C)c2oc1=Nc1cccc(C(N)=O)c1	24	2	-4	-1	3	-7	nt	nt	nt
Cc1cc(=O)n2ncnc2n1COCCO	3	1	2	2	-5	3	nt	nt	nt
CC(=O)c1ccc(NC(=O)c2cccc(N3C(=O)c4ccccc4C3=O)c2)cc1	84*	55*	40	98*	132	97*	48*	-13	-15
O=C(CCNC(=O)c1ccc([N+](=O)[O-])cc1)Nc1ccc(N2CCOCC2)cc1N1CCOCC1	-21	0	3	1	2	-12	nt	nt	nt
Oc1cc(Nc2cccnc2)cc2cccnc12	-21	16	-2	4	-2	-9	nt	nt	nt
Cc1nnc(NS(=O)(=O)c2ccc(N=Nc3ccc(N)nc3N)cc2)s1	-10	18	4	5	7	67*	34*	-6	9.1*
COc1ccccc1NC(=O)COC(=O)c1ccc(N2CCCC2=O)cc1	3	-1	-2	-1	-2	3	nt	nt	nt
SMILES	SUMO1-SIM PPI	LMPTP block	DNMT1 inh	STEP block	CSN inh	Scp-1 inhibitor	Scp-1 conf	Scp-1 MG ctr	Scp1 DSF
CCCCC1=CC2=C(c3ccco3)C(=O)C(C)(OC(=O)c3ccc(OC)cc3)C(=O)C2=CN1Cc1ccc2c(c1)OCO2 (stereo not drawn)	-7	23	26	1	-2	63*	5	0	nt
CC1(C(=O)NS(=O)(=O)c2cccc(F)c2)CCN1C(=O)CC1CCCCC1 (stereo not drawn)	3	-2	-2	4	-2	nt	nt	nt	nt
Cc1cc(C(=O)NCCCn2ccnc2)sc1-c1ccccc1	-5	-2	-10	0	0	2	nt	nt	nt
CC1(C)C[C@H](O)[C@]2(CO)CC[C@]3(C)C(=CCC4[C@@]5(C)CC[C@H](O)C(C)(C)C5CC[C@]43C)[C@@H]2C1 (stereo partly drawn)	1	0	-20	1	2	-1	nt	nt	nt
Cc1cc(C)n2cc(CSc3nnc(-c4ccccc4)o3)nc2n1	-2	-1	3	0	-1	80*	-6	-13	nt
O=C(C[n+]1cccc2ccccc21)c1ccc(NC(=O)c2ccccc2)cc1	-22	1	-2	-2	1	1	nt	nt	nt
O=C(CCN1C(=O)S/C(=C\c2ccc(Cl)cc2)C1=O)Nc1ccc(C(=O)O)cc1	-23	12	1	8	3	80*	72*	-13	-4
C/C(=N\NC(=O)c1cccc(N/N=C(\C)c2ccco2)c1)c1ccco1	23	8	4	2	18	61*	62*	-15	6.1*
CCN(CC)c1nc2c(c(=O)n(C)c(=O)n2C)n1CC(=O)c1ccccc1	15	-1	-2	-1	0	-5	nt	nt	nt
COc1ccc(S(=O)(=O)Nc2ccc3c(c2)C(=O)N([C@H](C)CO)C[C@H](C)[C@@H](CN(C)S(=O)(=O)c2ccccc2)O3)cc1	3	0	2	-1	3	-6	nt	nt	nt
Cc1ccc(Nc2nc(N)nc(CSc3nncn3C)n2)cc1	8	1	2	2	-5	-1	nt	nt	nt
O=C(CSc1nnc(-c2ccccn2)n1Cc1ccccc1)N1CCCC1	-2	0	-3	-2	2	-2	nt	nt	nt
Cc1cccc(C)c1NC(=O)C1c2ccccc2OCC(=O)N1CCc1c[nH]c2ccccc12 (stereo not drawn)	2	0	nt	nt	-2	nt	nt	nt	nt
